For assay [1], the target named is T1, Toll-like receptor 9 (Homo sapiens) (UniProt Q9NR96).
T1 sequence (whole entry): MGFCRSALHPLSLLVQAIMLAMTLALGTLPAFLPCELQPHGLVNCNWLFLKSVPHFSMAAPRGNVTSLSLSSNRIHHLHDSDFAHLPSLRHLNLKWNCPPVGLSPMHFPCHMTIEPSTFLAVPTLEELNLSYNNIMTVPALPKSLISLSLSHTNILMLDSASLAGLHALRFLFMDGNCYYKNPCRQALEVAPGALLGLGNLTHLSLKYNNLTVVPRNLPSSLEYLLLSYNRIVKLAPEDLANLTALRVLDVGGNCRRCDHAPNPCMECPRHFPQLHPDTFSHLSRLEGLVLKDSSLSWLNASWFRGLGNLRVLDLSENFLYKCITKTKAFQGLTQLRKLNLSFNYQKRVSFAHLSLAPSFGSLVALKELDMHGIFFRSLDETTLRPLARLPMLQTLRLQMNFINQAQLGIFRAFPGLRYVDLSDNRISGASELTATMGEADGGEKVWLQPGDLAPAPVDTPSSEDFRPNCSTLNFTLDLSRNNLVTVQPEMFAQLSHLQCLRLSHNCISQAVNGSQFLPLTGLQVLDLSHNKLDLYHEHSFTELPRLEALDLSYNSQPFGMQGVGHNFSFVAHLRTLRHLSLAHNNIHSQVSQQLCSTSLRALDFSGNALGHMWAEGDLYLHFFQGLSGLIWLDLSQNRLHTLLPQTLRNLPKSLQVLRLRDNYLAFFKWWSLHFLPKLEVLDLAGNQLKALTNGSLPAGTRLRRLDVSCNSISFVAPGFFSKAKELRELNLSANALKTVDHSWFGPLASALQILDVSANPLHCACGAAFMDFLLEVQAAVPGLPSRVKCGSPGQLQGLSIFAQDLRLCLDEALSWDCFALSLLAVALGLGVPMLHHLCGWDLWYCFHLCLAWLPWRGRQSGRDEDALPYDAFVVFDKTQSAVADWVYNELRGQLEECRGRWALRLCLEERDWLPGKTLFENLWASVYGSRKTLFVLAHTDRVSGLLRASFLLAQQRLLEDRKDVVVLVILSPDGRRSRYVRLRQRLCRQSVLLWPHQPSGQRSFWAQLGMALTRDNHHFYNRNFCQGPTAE
Description: Induction of TLR9-mediated immune stimulation in human PBMC assessed as IL6 production at 2 ug/ml after 24 hrs by luminex multiplex assay (RVb = 0.01 ng/ml).

Assay [2] deals with T1, Toll-like receptor 9 (Homo sapiens). Description: Induction of TLR9-mediated immune stimulation in human PBMC assessed as IL1Ralpha production at 2 ug/ml after 24 hrs by luminex multiplex assay (RVb = 0.12 +/- 0.03 ng/ml).
The target is the same in assay [3]. Description: Induction of TLR9-mediated immune stimulation in human PBMC assessed as IL2R production at 2 ug/ml after 24 hrs by luminex multiplex assay (RVb = 0.02 +/- 0.01 ng/ml).
The target is the same in assay [4]. Description: Induction of TLR9-mediated human B cell proliferation assessed as [3H]thymidine uptake after 56 hrs by scintillation counting. The gist of the method: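 B cells were purified from human PBMCs (healthy volunteers), about 1 × 10⁵ cells, and stimulated with various agonist concentrations for 56 h. Cells were then pulsed with 0.75 μCi [³H]-thymidine and harvested 16 h later. Incorporation was counted by scintillation and reported as cpm.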

The results in this text go back to ChEMBL document CHEMBL1157912, “Impact of nature and length of linker incorporated in agonists on toll-like receptor 9-mediated immune responses” (J Med Chem, 2010).

With `Cc1cn([C@H]2C[C@H](O[C@H]3C[C@@H](O)C[C@@H](OP(=O)(S)O[C@H]4C[C@H](n5cc(C)c(=O)[nH]c5=O)O[C@@H]4COP(=O)(S)O[C@H]4[C@@H](O)[C@H](n5ccc(N)nc5=O)O[C@@H]4COP(=O)(S)O[C@H]4C[C@H](n5cc(C)c(=O)[nH]c5=O)O[C@@H]4COP(=O)(S)O[C@H]4C[C@H](n5cc(C)c(=O)[nH]c5=O)O[C@@H]4COP(=O)(S)O[C@H]4C[C@H](n5ccc6c(=O)[nH]c(N)nc65)O[C@@H]4COP(=O)(S)O[C@H]4[C@@H](O)[C@H](n5ccc(N)nc5=O)O[C@@H]4COP(=O)(S)O[C@H]4C[C@H](n5cc(C)c(=O)[nH]c5=O)O[C@@H]4COP(=O)(S)O[C@H]4[C@@H](O)[C@H](n5cnc6c(=O)[nH]c(N)nc65)O[C@@H]4COP(=O)(S)O[C@H]4C[C@H](n5cc(C)c(=O)[nH]c5=O)O[C@@H]4COP(=O)(S)O[C@H]4[C@@H](O)[C@H](n5ccc(N)nc5=O)O[C@@H]4COP(=O)(S)O[C@H]4C[C@H](n5cc(C)c(=O)[nH]c5=O)O[C@@H]4CO)C3)[C@@H](COP(=O)(S)O[C@H]3[C@@H](O)[C@H](n4ccc(N)nc4=O)O[C@@H]3COP(=O)(S)O[C@H]3C[C@H](n4cc(C)c(=O)[nH]c4=O)O[C@@H]3COP(=O)(S)O[C@H]3C[C@H](n4cc(C)c(=O)[nH]c4=O)O[C@@H]3COP(=O)(S)O[C@H]3C[C@H](n4ccc5c(=O)[nH]c(N)nc54)O[C@@H]3COP(=O)(S)O[C@H]3[C@@H](O)[C@H](n4ccc(N)nc4=O)O[C@@H]3COP(=O)(S)O[C@H]3C[C@H](n4cc(C)c(=O)[nH]c4=O)O[C@@H]3COP(=O)(S)O[C@H]3[C@@H](O)[C@H](n4cnc5c(=O)[nH]c(N)nc54)O[C@@H]3COP(=O)(S)O[C@H]3C[C@H](n4cc(C)c(=O)[nH]c4=O)O[C@@H]3COP(=O)(S)O[C@H]3[C@@H](O)[C@H](n4ccc(N)nc4=O)O[C@@H]3COP(=O)(S)O[C@H]3C[C@H](n4cc(C)c(=O)[nH]c4=O)O[C@@H]3CO)O2)c(=O)[nH]c1=O` (stereo partly specified), the Activity in assay [1] is 0.3 ng/mL; in assay [2], 13.6 ng/mL; in assay [3] it was 0.07 ng/mL; in assay [4] it was “Dose-dependent effect”.

Turning to `Cc1cn([C@H]2C[C@H](OCCOCCOCCOCCOP(=O)(S)O[C@H]3C[C@H](n4cc(C)c(=O)[nH]c4=O)O[C@@H]3COP(=O)(S)O[C@H]3[C@@H](O)[C@H](n4ccc(N)nc4=O)O[C@@H]3COP(=O)(S)O[C@H]3C[C@H](n4cc(C)c(=O)[nH]c4=O)O[C@@H]3COP(=O)(S)O[C@H]3C[C@H](n4cc(C)c(=O)[nH]c4=O)O[C@@H]3COP(=O)(S)O[C@H]3C[C@H](n4ccc5c(=O)[nH]c(N)nc54)O[C@@H]3COP(=O)(S)O[C@H]3[C@@H](O)[C@H](n4ccc(N)nc4=O)O[C@@H]3COP(=O)(S)O[C@H]3C[C@H](n4cc(C)c(=O)[nH]c4=O)O[C@@H]3COP(=O)(S)O[C@H]3[C@@H](O)[C@H](n4cnc5c(=O)[nH]c(N)nc54)O[C@@H]3COP(=O)(S)O[C@H]3C[C@H](n4cc(C)c(=O)[nH]c4=O)O[C@@H]3COP(=O)(S)O[C@H]3[C@@H](O)[C@H](n4ccc(N)nc4=O)O[C@@H]3COP(=O)(S)O[C@H]3C[C@H](n4cc(C)c(=O)[nH]c4=O)O[C@@H]3CO)[C@@H](COP(=O)(S)O[C@H]3[C@@H](O)[C@H](n4ccc(N)nc4=O)O[C@@H]3COP(=O)(S)O[C@H]3C[C@H](n4cc(C)c(=O)[nH]c4=O)O[C@@H]3COP(=O)(S)O[C@H]3C[C@H](n4cc(C)c(=O)[nH]c4=O)O[C@@H]3COP(=O)(S)O[C@H]3C[C@H](n4ccc5c(=O)[nH]c(N)nc54)O[C@@H]3COP(=O)(S)O[C@H]3[C@@H](O)[C@H](n4ccc(N)nc4=O)O[C@@H]3COP(=O)(S)O[C@H]3C[C@H](n4cc(C)c(=O)[nH]c4=O)O[C@@H]3COP(=O)(S)O[C@H]3[C@@H](O)[C@H](n4cnc5c(=O)[nH]c(N)nc54)O[C@@H]3COP(=O)(S)O[C@H]3C[C@H](n4cc(C)c(=O)[nH]c4=O)O[C@@H]3COP(=O)(S)O[C@H]3[C@@H](O)[C@H](n4ccc(N)nc4=O)O[C@@H]3COP(=O)(S)O[C@H]3C[C@H](n4cc(C)c(=O)[nH]c4=O)O[C@@H]3CO)O2)c(=O)[nH]c1=O` (stereo partly specified), the Activity in assay [1] was 0.14 ng/mL; in assay [2] it was 9.05 ng/mL; in assay [3], 0.04 ng/mL; in assay [4] it was “Dose-dependent effect”.

In the case of `Cc1cn([C@H]2C[C@H](OCC(O)COP(=O)(S)O[C@H]3C[C@H](n4cc(C)c(=O)[nH]c4=O)O[C@@H]3COP(=O)(S)O[C@H]3[C@@H](O)[C@H](n4ccc(N)nc4=O)O[C@@H]3COP(=O)(S)O[C@H]3C[C@H](n4cc(C)c(=O)[nH]c4=O)O[C@@H]3COP(=O)(S)O[C@H]3C[C@H](n4cc(C)c(=O)[nH]c4=O)O[C@@H]3COP(=O)(S)O[C@H]3C[C@H](n4ccc5c(=O)[nH]c(N)nc54)O[C@@H]3COP(=O)(S)O[C@H]3[C@@H](O)[C@H](n4ccc(N)nc4=O)O[C@@H]3COP(=O)(S)O[C@H]3C[C@H](n4cc(C)c(=O)[nH]c4=O)O[C@@H]3COP(=O)(S)O[C@H]3[C@@H](O)[C@H](n4cnc5c(=O)[nH]c(N)nc54)O[C@@H]3COP(=O)(S)O[C@H]3C[C@H](n4cc(C)c(=O)[nH]c4=O)O[C@@H]3COP(=O)(S)O[C@H]3[C@@H](O)[C@H](n4ccc(N)nc4=O)O[C@@H]3COP(=O)(S)O[C@H]3C[C@H](n4cc(C)c(=O)[nH]c4=O)O[C@@H]3CO)[C@@H](COP(=O)(S)O[C@H]3[C@@H](O)[C@H](n4ccc(N)nc4=O)O[C@@H]3COP(=O)(S)O[C@H]3C[C@H](n4cc(C)c(=O)[nH]c4=O)O[C@@H]3COP(=O)(S)O[C@H]3C[C@H](n4cc(C)c(=O)[nH]c4=O)O[C@@H]3COP(=O)(S)O[C@H]3C[C@H](n4ccc5c(=O)[nH]c(N)nc54)O[C@@H]3COP(=O)(S)O[C@H]3[C@@H](O)[C@H](n4ccc(N)nc4=O)O[C@@H]3COP(=O)(S)O[C@H]3C[C@H](n4cc(C)c(=O)[nH]c4=O)O[C@@H]3COP(=O)(S)O[C@H]3[C@@H](O)[C@H](n4cnc5c(=O)[nH]c(N)nc54)O[C@@H]3COP(=O)(S)O[C@H]3C[C@H](n4cc(C)c(=O)[nH]c4=O)O[C@@H]3COP(=O)(S)O[C@H]3[C@@H](O)[C@H](n4ccc(N)nc4=O)O[C@@H]3COP(=O)(S)O[C@H]3C[C@H](n4cc(C)c(=O)[nH]c4=O)O[C@@H]3CO)O2)c(=O)[nH]c1=O` (stereo partly specified), the Activity in assay [1] was 0.36 ng/mL; in assay [2], 13 ng/mL; in assay [3] it was 0.06 ng/mL; in assay [4], “Dose-dependent effect”.

With `Cc1cn([C@H]2C[C@H](OCCC(O)CCOP(=O)(S)O[C@H]3C[C@H](n4cc(C)c(=O)[nH]c4=O)O[C@@H]3COP(=O)(S)O[C@H]3[C@@H](O)[C@H](n4ccc(N)nc4=O)O[C@@H]3COP(=O)(S)O[C@H]3C[C@H](n4cc(C)c(=O)[nH]c4=O)O[C@@H]3COP(=O)(S)O[C@H]3C[C@H](n4cc(C)c(=O)[nH]c4=O)O[C@@H]3COP(=O)(S)O[C@H]3C[C@H](n4ccc5c(=O)[nH]c(N)nc54)O[C@@H]3COP(=O)(S)O[C@H]3[C@@H](O)[C@H](n4ccc(N)nc4=O)O[C@@H]3COP(=O)(S)O[C@H]3C[C@H](n4cc(C)c(=O)[nH]c4=O)O[C@@H]3COP(=O)(S)O[C@H]3[C@@H](O)[C@H](n4cnc5c(=O)[nH]c(N)nc54)O[C@@H]3COP(=O)(S)O[C@H]3C[C@H](n4cc(C)c(=O)[nH]c4=O)O[C@@H]3COP(=O)(S)O[C@H]3[C@@H](O)[C@H](n4ccc(N)nc4=O)O[C@@H]3COP(=O)(S)O[C@H]3C[C@H](n4cc(C)c(=O)[nH]c4=O)O[C@@H]3CO)[C@@H](COP(=O)(S)O[C@H]3[C@@H](O)[C@H](n4ccc(N)nc4=O)O[C@@H]3COP(=O)(S)O[C@H]3C[C@H](n4cc(C)c(=O)[nH]c4=O)O[C@@H]3COP(=O)(S)O[C@H]3C[C@H](n4cc(C)c(=O)[nH]c4=O)O[C@@H]3COP(=O)(S)O[C@H]3C[C@H](n4ccc5c(=O)[nH]c(N)nc54)O[C@@H]3COP(=O)(S)O[C@H]3[C@@H](O)[C@H](n4ccc(N)nc4=O)O[C@@H]3COP(=O)(S)O[C@H]3C[C@H](n4cc(C)c(=O)[nH]c4=O)O[C@@H]3COP(=O)(S)O[C@H]3[C@@H](O)[C@H](n4cnc5c(=O)[nH]c(N)nc54)O[C@@H]3COP(=O)(S)O[C@H]3C[C@H](n4cc(C)c(=O)[nH]c4=O)O[C@@H]3COP(=O)(S)O[C@H]3[C@@H](O)[C@H](n4ccc(N)nc4=O)O[C@@H]3COP(=O)(S)O[C@H]3C[C@H](n4cc(C)c(=O)[nH]c4=O)O[C@@H]3CO)O2)c(=O)[nH]c1=O` (stereo partly specified), the Activity in assay [1] was 0.31 ng/mL; in assay [2] it was 8.94 ng/mL; in assay [3], 0.03 ng/mL; in assay [4], “Dose-dependent effect”.
